From ChEMBL document CHEMBL1671618, “Functional cloning and characterization of the multidrug efflux pumps NorM from Neisseria gonorrhoeae and YdhE from Escherichia coli” (Antimicrob Agents Chemother, 2008)

Key:
[1] = target: T1, Multidrug efflux pump subunit AcrB (Escherichia coli (strain K12), UniProt P31224); assay: Binding affinity to Escherichia coli K-12 multidrug efflux protein AcrB at pH 8.4 by equilibrium dialysis method
T1 sequence (P31224 whole entry): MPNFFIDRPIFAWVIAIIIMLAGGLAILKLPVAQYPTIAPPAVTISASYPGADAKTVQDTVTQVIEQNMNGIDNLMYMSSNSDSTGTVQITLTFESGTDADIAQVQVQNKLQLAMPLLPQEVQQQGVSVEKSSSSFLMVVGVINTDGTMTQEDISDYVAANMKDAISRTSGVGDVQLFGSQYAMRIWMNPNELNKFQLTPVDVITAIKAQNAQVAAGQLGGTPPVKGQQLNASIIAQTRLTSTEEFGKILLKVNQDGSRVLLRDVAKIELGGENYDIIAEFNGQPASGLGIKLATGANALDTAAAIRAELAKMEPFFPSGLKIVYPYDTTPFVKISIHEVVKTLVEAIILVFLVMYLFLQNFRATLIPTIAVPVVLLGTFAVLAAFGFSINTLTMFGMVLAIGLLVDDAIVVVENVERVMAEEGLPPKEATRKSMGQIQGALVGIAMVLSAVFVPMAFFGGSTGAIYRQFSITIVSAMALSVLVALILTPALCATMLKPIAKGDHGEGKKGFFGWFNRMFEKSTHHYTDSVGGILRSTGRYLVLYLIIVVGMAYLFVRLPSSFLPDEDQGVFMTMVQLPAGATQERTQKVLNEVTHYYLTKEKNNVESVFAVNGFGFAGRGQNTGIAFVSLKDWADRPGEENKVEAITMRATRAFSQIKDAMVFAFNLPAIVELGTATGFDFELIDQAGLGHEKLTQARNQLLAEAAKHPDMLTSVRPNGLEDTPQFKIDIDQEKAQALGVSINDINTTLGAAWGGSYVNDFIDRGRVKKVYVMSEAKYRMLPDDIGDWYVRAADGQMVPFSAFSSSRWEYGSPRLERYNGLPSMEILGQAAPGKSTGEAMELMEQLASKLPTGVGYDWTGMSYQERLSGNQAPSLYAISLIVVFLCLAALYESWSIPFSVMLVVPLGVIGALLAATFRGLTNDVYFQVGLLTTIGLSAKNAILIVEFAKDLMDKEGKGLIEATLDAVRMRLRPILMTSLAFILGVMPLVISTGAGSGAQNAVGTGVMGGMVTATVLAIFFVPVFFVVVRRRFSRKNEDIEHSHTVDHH

[2] = Binding affinity to Neisseria gonorrhoeae FA19 multidrug efflux protein NorM expressed in Escherichia coli AG100AX at pH 8.5 by fluorescence polarization assay
In short: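 Rhodamine 6G (1 μM) binding to purified DDM-solubilized His6-NorM, measured by steady-state fluorescence polarization across pH 5.8 to 8.5. Excitation 527 nm, emission 550 nm, 25°C, 5-min equilibration per titration point. KD fitted at each pH.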

[3] = target: T2, Multidrug resistance protein MdtK (Escherichia coli (strain K12), UniProt P37340); assay: Binding affinity to purified detergent-solubilized Escherichia coli K-12 multidrug efflux protein YdhE by equilibrium dialysis method
T2 sequence (P37340 whole entry): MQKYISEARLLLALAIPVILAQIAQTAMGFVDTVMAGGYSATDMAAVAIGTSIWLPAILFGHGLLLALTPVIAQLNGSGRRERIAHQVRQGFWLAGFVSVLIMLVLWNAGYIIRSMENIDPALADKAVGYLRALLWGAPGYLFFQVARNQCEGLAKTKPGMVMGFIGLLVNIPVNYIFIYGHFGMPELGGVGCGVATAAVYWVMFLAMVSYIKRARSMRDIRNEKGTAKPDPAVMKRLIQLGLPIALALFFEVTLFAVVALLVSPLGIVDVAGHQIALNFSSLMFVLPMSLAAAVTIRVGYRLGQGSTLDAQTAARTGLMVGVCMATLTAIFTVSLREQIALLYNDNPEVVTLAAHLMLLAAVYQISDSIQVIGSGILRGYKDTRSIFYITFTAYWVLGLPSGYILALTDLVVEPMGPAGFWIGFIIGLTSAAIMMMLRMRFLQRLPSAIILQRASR
In short: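 YdhE carried a C-terminal His6 tag and was overproduced in E. coli TOP10 by L-arabinose induction. It was solubilized in 1% DDM, then purified by Ni2+-affinity and G-200 sizing in 20 mM HEPES-NaOH pH 7.5 with 0.02% DDM. Purity was >90% by SDS-PAGE. Rhodamine 6G binding was measured by equilibrium dialysis to give the KD and the binding stoichiometry.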

[4] = target: T2, Multidrug resistance protein MdtK; assay: Binding affinity to Escherichia coli K-12 multidrug efflux protein YdhE […] in presence of 0.02% DDM surfactant by fluorescence polarization assay
Escherichia coli [5] = assay: Antimicrobial activity against AcrAB-deficient Escherichia coli AG100AX harboring pBAD plasmid after 18 to 24 hrs by two fold dilution method; type: functional
In short: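 Twofold agar dilution on LB agar containing the antimicrobial, inoculum 10⁴ CFU/spot. Growth was scored after 18–24 h at 37°C, and each MIC determination was repeated at least four times.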

Escherichia coli [6] = assay: Antimicrobial activity against AcrAB-deficient Escherichia coli AG100AX harboring pBADomegaydhE plasmid containing Escherichia coli multidrug efflux pump YdhE after 18 to 24 hrs by two fold dilution method; type: functional
[7] = Binding affinity to Neisseria gonorrhoeae FA19 multidrug efflux protein NorM expressed in Escherichia coli AG100AX in presence of 0.02% DDM surfactant by fluorescence polarization assay
[8] = Binding affinity to Neisseria gonorrhoeae FA19 multidrug efflux protein NorM […] using Scatchard plot in presence of 0.02% DDM surfactant by fluorescence polarization assay
[9] = Binding affinity to Neisseria gonorrhoeae FA19 multidrug efflux protein NorM expressed in Escherichia coli AG100AX in presence of => 100 mM NaCl by fluorescence polarization assay
In short: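 NaCl at 100 to 400 mM added to rhodamine 6G (1 μM) binding mixtures with purified His6-NorM in 20 mM HEPES-NaOH pH 7.5, 0.02% DDM.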

Escherichia coli [10] = assay: Antimicrobial activity against AcrAB-deficient Escherichia coli AG100AX harboring pBADomeganorM plasmid containing Neisseria gonorrhoeae multidrug efflux pump NorM after 18 to 24 hrs by two fold dilution method; type: functional

Question: Which Kd [1] does the source give for CC/N=c1\cc2oc3cc(NCC)c(C)cc3c(-c3ccccc3C(=O)OCC)c-2cc1C.Cl [RHODAMINE 6G HYDROCHLORIDE] here?
Answer: 10.3 µM

Question: And the Kd [2]?
Answer: 2600 nM

Question: And the Kd [3]?
Answer: 3 µM

Question: What about the Kd [4] of the same molecule?
Answer: 3 µM

Question: What about the MIC (Escherichia coli [5]) of the same molecule?
Answer: 3.12 µg/mL

Question: What about the MIC (Escherichia coli [6]) of the same molecule?
Answer: 12.5 µg/mL

Question: And the Kd [7]?
Answer: 3.4 µM

Question: What about the Kd [8] of the same molecule?
Answer: 3.6 µM

Question: What about the Kd [9] of the same molecule?
Answer: 2500 nM

Question: What about the MIC (Escherichia coli [10]) of the same molecule?
Answer: 12.5 µg/mL
